Assay results as given in ChEMBL document CHEMBL4513216, “Probing the Open Global Health Chemical Diversity Library for Multistage-Active Starting Points for Next-Generation Antimalarials” (ACS Infect Dis, 2020).

Test: Toxicity liver stage against HepG2, at 10uM
Format: cell-based
Design: test concentration 10 uM, cell line HepG2-A16-CD81EGFP
Conditions: human, HepG2-A16-CD81EGFP cells; read-out: INHIBITION
In short: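 Uninfected HepG2-A16-CD81EGFP cells, 3 × 10^3 per well, 1536-well, plated on prespotted compound at 10 μM final, parasite-free screening media added to match infected plates; puromycin 10 μM positive, DMSO 0.5% negative; run in parallel with 48 h PbLuc assay at 37 °C, 5% CO2; viability by CellTiter-Glo luminescence, normalized to controls.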

| SMILES | cytotoxicity at 10 µM |
| --- | --- |
| NC(=O)CN1C(=O)CO[C@H]2CN(Cc3ccc(F)c(F)c3)C[C@H]21 | 2.44% |
| Cc1cccc(C)c1NC(=O)CC(CN1CCN(C)CC1)C(=O)O (configuration not stated) | -3.68% |
| Cc1cc(O)cc(=O)n1CCCC(=O)Nc1n[nH]c2cccc(F)c12 | -8.85% |
| CN(C)S(=O)(=O)NCc1nn(CCN2CCCC2)c(=O)c2ccccc12 | -6.88% |
| O=C(c1ccccc1F)N1CC(c2nc(C3CC3)no2)C1 | -0.478% |
| COc1ccc(C)cc1NC(=O)C1CSc2ncc(C)c(=O)n2C1 (configuration not stated) | -1.99% |
| CC(C)NC(=O)N1CCC2(CC1)CCn1c(C3CC3)cnc12 | 2.04% |
| CC(C)CS(=O)(=O)N1CCC2(CC1)CCn1c(-c3cnn(C)c3)cnc12 | -131% |
| CC(C)c1cc2c(O)nc(CSCC(=O)NCc3ccncc3)nc2s1 | -6.18% |
| O=C(NCCN1CCCCC1)c1nc2ccccc2c(=O)[nH]1 | 10.5% |
| CCOCCCNC(=O)C(C)n1cc(Br)cn1 (configuration not stated) | -4.24% |
| CCn1cc(CNC(=O)C(C)C)cn1 | 7.74% |
| COc1cccc(CNCc2ccccc2Cl)c1O | -13.2% |
| CN(C)S(=O)(=O)N1CCCC(c2nccnc2-c2cccc(Cl)c2)C1 (configuration not stated) | 8.23% |
| CN1CCC(c2cccc(NCc3nccn3C)n2)CC1 | 8.28% |
| c1cc(CNc2ncc(-c3cnccn3)c([C@@H]3CCCO3)n2)ccn1 | 8.99% |
| O=C(N1CCOCC1)N1CCCC(c2ncncc2-c2ccncc2)C1 (configuration not stated) | -25.9% |
| Cc1ccc(S(=O)(=O)N2C[C@H]3C[C@H](NC(=O)c4cc(C)no4)[C@H]3C2)cc1 | -11.2% |
| Cc1ccc2c(c1)C(=O)NCC1(CCN(C(=O)c3cc(C)no3)CC1)O2 | -20.8% |
| CSCC[C@H]1CN2CCC[C@H]2CN1Cc1cn(C)nc1C | -9.85% |
| O=C(c1cncnc1)N1C[C@@H]2CC[C@H](Oc3cccc(F)c3)[C@@H]2C1 | -17.1% |
| O=C(C1CC1)N1CCC(c2nc(O)c3c(n2)CN(C2CCCC2)CC3)C1 (configuration not stated) | -24.1% |
| Cc1cc(CN2CCN(S(C)(=O)=O)CC(C(=O)N(C)C)C2)no1 (configuration not stated) | -9.74% |

| SMILES | cytotoxicity at 10 µM |
| --- | --- |
| CN(C(=O)COc1ccc(F)cc1)[C@@H]1CC[C@@H](n2ccnc2)[C@@H]1O | -5.28% |
| CNc1cccc(C2CCCN(C(=O)c3cncs3)C2)n1 (configuration not stated) | -18.3% |
| CC(=O)N1CCCC(Cc2nccn2C)C1 (configuration not stated) | -5.52% |
| CO[C@H]1CN(Cc2ccccc2F)C[C@@]12CCCO2 | -8.19% |
| COc1cc(C)ccc1OCC(=O)Nc1ccnc(OCCN(C)C)c1 | -5.18% |
| C=C(C)CN(CC)S(=O)(=O)c1c(F)cc(NC(C)=O)cc1F | -47.1% |
| CCOCCOc1ccc(S(=O)(=O)N2CCc3c(nc[nH]c3=O)C2)cc1 | -5.85% |
| Cn1ccc(C(=O)Nc2nc(-c3ccc4c(c3)CCO4)cs2)cc1=O | -9.46% |
| COc1ccccc1NCC(=O)Nc1cnn(Cc2ccccn2)c1 | -0.53% |
| CC1c2cc(F)ccc2CCN1CCCS(=O)(=O)C(C)C (configuration not stated) | 9.15% |
| CN(CCc1cccs1)CCc1nccs1 | -5.81% |
| CCNC(=O)C(C)NC(=O)Nc1ccccc1SCC (configuration not stated) | -7.4% |
| CC(C)SCc1cccc(NC(=O)NC(C)c2nc[nH]n2)c1 (configuration not stated) | -45.2% |
| CCC(C)NC(=O)Nc1cccc(OCC#N)c1 (configuration not stated) | -0.146% |
| Cn1cc(C(=O)NCCCN2CCCCCC2=O)c(-c2cccnc2)n1 | -8.3% |
| Cc1cc(C(=O)Nc2ccc(CN3CCOCC3)cn2)n(C)n1 | 3.86% |
| COC(=O)NCCC(=O)NC(C)Cc1ccccc1Br (configuration not stated) | -5.29% |
| CCN1CC(C(=O)NC(C)(C)CC)CC1=O (configuration not stated) | 1.82% |
| CCCc1ccc(S(=O)(=O)NCCNC(=O)c2ccoc2)cc1 | 7.36% |
| O=C(NCCN1C(=O)CCC1=O)c1nc2ccccc2c(=O)[nH]1 | -8.99% |
| CCCc1noc(C(C)N2CCN(c3ccc(C#N)cn3)CC2)n1 (configuration not stated) | -0.487% |
| OCCN1CCC(CNCc2ccc(N3CCCCC3)cc2)CC1 | -3% |
| CC(CC(=O)NS(C)(=O)=O)C1CCCCC1 (configuration not stated) | -13.5% |

| SMILES | cytotoxicity at 10 µM |
| --- | --- |
| CC(C)C(O)CNC(=O)Nc1ccc(F)c(Cl)c1 (configuration not stated) | 5.6% |
| CCNC(=O)C1CCCN(C(=O)Nc2ccc3c(c2)CCCN3C)C1 (configuration not stated) | 13.6% |
| CC(C)NC(=O)CN(C)C1CCN(c2ccc(C#N)cn2)CC1 | -16.1% |
| CCS(=O)(=O)NC1CCCN(c2ccc(F)cc2C)C1=O (configuration not stated) | 3.93% |
| Cc1cc(CNC(=O)c2cccs2)ccc1S(C)(=O)=O | 3.38% |
| OCC(O)CSCc1cc(Cl)ccc1Cl (configuration not stated) | -147% |
| Cc1ccc(C(=O)O)cc1NC(=O)C1CC=CC1 | -7.25% |
| O=C(NCc1ccco1)c1cccc(CN2CCCC2CO)c1 (configuration not stated) | -3.13% |
| COc1ccccc1CN(CC1CCCO1)C(=O)c1ccc(F)cn1 (configuration not stated) | -3.85% |
| CCC(CC)S(=O)(=O)NC(=O)c1ccc2c(c1)ncn2C | -6.58% |
| CCn1cc(CNC2CCN(c3cccc(Cl)c3)C2)cn1 (configuration not stated) | -10.1% |
| N#Cc1ccc(N2CCCN(CC(N)=O)CC2)cc1 | 3.11% |
| CC(C)N(Cc1cnn(C)c1)C(=O)c1ccnc(N(C)C)c1 | 10.6% |
| Cc1nsc(NC2CCOC3(CCCCC3)C2)n1 (configuration not stated) | 5% |
| Cc1oc(C(=O)O)cc1S(=O)(=O)Nc1cccc(-c2nccs2)c1 | -1.01% |
| NC(=O)C1(CNCc2csc(-c3cccs3)n2)CCOCC1 | -19.3% |
| CCC(CC)CNC(=O)N(C)C(C)c1ccccn1 (configuration not stated) | -6.2% |
| N#CCCN(C(=O)CN1CCCC1C1CCCCC1)c1ccccc1 (configuration not stated) | -12.1% |
| COc1ccccc1OCC(=O)NS(=O)(=O)c1cc(F)ccc1F | -9.18% |
| COc1ccc(OCC(=O)NC(C)c2ccccc2)c(C(=O)O)c1 (configuration not stated) | 2.4% |
| Cc1nc(CN2CCC(CNC(=O)Nc3ccccn3)CC2)oc1C | -3.5% |
| CN(Cc1cccc(F)c1)C(=O)CN1CCCC1CCc1ccccc1 (configuration not stated) | -12% |
| O=C(NCCC1CCCO1)c1ccccc1N1CCOCC1 (configuration not stated) | -10.8% |

| SMILES | cytotoxicity at 10 µM |
| --- | --- |
| CC(NC(=O)c1nc(=O)[nH][nH]1)c1ccc(OCC2CC2)c(F)c1 (configuration not stated) | -5.75% |
| CC1CN(CC(=O)NC(=O)NCc2ccccc2)CCO1 (configuration not stated) | -7.07% |
| CCOCC(=O)N1CC[C@H]2O[C@@H](C)C[C@H]2C1 | -67.9% |
| COc1nn(C)c2c1CCCN(C(=O)c1cc[nH]n1)C2 | -5.2% |
| CC(C)Cc1n[nH]c(C2CC(=O)N(CC(C)C)C2)n1 (configuration not stated) | 3.49% |
| CNC(=O)C1CCCN(c2nc(-c3ccco3)nc3c2CCNCC3)C1 (configuration not stated) | -7.74% |
| CC(C)(C)c1ncc2c(n1)CN(C(=O)c1ccc(C#N)nc1)C2 | -6.39% |
| COc1ccc2c(c1)C(C(=O)NCCN1CCNC1=O)CC(=O)N2 (configuration not stated) | -1.13% |
| c1cc(-c2nc3c(c(NCCc4c[nH]cn4)n2)CCNCC3)ccn1 | -146% |
| O=C(O)c1ccccc1C1CCN(C2Cc3ccccc3C2)C1 (configuration not stated) | 12.7% |
| CN(Cc1ccc2nsnc2c1)C(=O)Cn1ncc(N(C)C)cc1=O | 3.67% |
| OC[C@H]1CN(Cc2c(Cl)cncc2Cl)C[C@H]1CN1CCCCCC1 | -112% |
| Nc1ccc(-c2ccc(F)cc2Cl)cn1 | -151% |
| CN(C)S(=O)(=O)NCc1cccnc1Oc1ccccc1F | 1.81% |
| COc1cccc2c1OCC(C(=O)N1CCN(C3CCSCC3)CC1)C2 (configuration not stated) | -1.62% |
| CCc1nnc(CN(C)C[C@@H]2CCCN3CCCC[C@H]23)o1 | 1.52% |
| O=C(O)COc1ccc(Cl)cc1CN1CCC2(CCNCC2)CC1 | 6.45% |
| CN1C(=O)CC(C(=O)O)C12CCN(Cc1ccc(Cl)c(Cl)c1)CC2 (configuration not stated) | 2.12% |
| CN(C)C(=O)c1noc2c1CN(C(=O)CCC1CCCCN1C)CC2 (configuration not stated) | -2.74% |
| Fc1ccc(C(CNc2ccncn2)N2CCCCC2)cc1 (configuration not stated) | -1.88% |
| CSCc1nc(CNC(=O)C2CCCN(CC(N)=O)C2)cs1 (configuration not stated) | -7.82% |
| CCCN(C(=O)COC)c1nc2c(s1)CCc1c-2cnn1C | 5.15% |
| CC(C)C(C(=O)N1CCN(c2nccs2)CC1)n1cncn1 (configuration not stated) | -4.35% |

| SMILES | cytotoxicity at 10 µM |
| --- | --- |
| Cc1nc(C2CCCN2CCC(=O)N2CCc3ccccc32)no1 (configuration not stated) | -1.07% |
| CC(C)c1nc2n(n1)CC(NCc1nc(-c3ccsc3)no1)CC2 (configuration not stated) | -5.39% |
| Cn1cc(NC(=O)N2CCC(NS(C)(=O)=O)CC2)ccc1=O | -7.05% |
| Cc1nn(C)c(N(C)C)c1CNC1CCOc2c(F)cccc21 (configuration not stated) | -13.9% |
| CS(=O)(=O)N1CCCCCC1C1CCN(c2ncccc2C#N)CC1 (configuration not stated) | -3.2% |
| Cn1cc(CNC2CCCN(Cc3noc(C4CC4)n3)C2)cn1 (configuration not stated) | -9.52% |
| COc1ccc2c(c1)CN(Cc1nc3c(cnn3C)c(=O)[nH]1)CC2 | -8.57% |
| c1cnn(-c2ccc(CN3CCOC(Cn4cncn4)C3)cc2)c1 (configuration not stated) | -13.6% |
| c1ccc(-c2cnc(CN3CCCC3Cn3cncn3)o2)cc1 (configuration not stated) | -5.82% |
| Cn1cc(C(=O)CC2CCCN2C(=O)c2n[nH]c3ccccc23)cn1 (configuration not stated) | -0.842% |
| CC(c1nc(C2CC2)no1)N1CCN(Cc2ccccc2F)CC1 (configuration not stated) | 1.03% |
| Cc1cc(C(F)(F)F)n2nc(C3CCCN3C3CCSCC3)cc2n1 (configuration not stated) | 1.77% |
| Cc1ccc(C(=O)N2CC3(CCNCC3)c3cc(Cl)ccc32)cn1 | 1.61% |
| O=C(c1ccncc1)N1CC2(CCNCC2)c2cc(Cl)ccc21 | -3.22% |
| Cc1cc2c(=O)n3c(nc2s1)CCN(Cc1cncn1C)CC3 | -14.2% |
| CCO[C@@H]1CO[C@@]2(CCCN(Cc3scnc3C)C2)C1 | -9.06% |
| CN(C)C(=O)NCc1cc(=O)n2c(n1)CN(Cc1ccoc1)CCC2 | -99.3% |
| Cc1oncc1C(=O)N1CCC2(CCN(Cc3cccnc3)C2=O)C1 (configuration not stated) | -144% |
| CC(=O)NCC(=O)N1Cc2nccn2CC(CN(C)C(C)C)C1 (configuration not stated) | -75.7% |
| Cc1ccc(CN2Cc3c(C(=O)N(C)C)nn(C)c3C2)s1 | -12.6% |
